Drawing on ChEMBL document CHEMBL1667724, “Landomycins P-W, cytotoxic angucyclines from Streptomyces cyanogenus S-136” (J Nat Prod, 2011), this text covers IC50 for 18 molecules.

A short description of experiment [1]: Cytotoxicity against ER-refractory human MDA231 cells after 24 hrs by trypan blue staining. The format is functional, cell-based. The settings on record: MDA-MB-231, 24 h. The procedure, abridged: (§1)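 Cells grown in DMEM; 50 × 10^3 cells per well seeded and left to attach overnight, then medium replaced with fresh medium containing a range of compound concentrations for 24 hours at 37 °C. Adherent plus floating cells pooled, resuspended in PBS, and stained with 0.4% trypan blue for 3 min. Live and dead cells counted on a hemocytometer. IC50 taken from dose-response curves as the mean of three experiments. Ethanol served as positive control and untreated medium as negative control.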

The test system of experiment [2] is MCF7. Description: Cytotoxicity against ER-positive human MCF7 cells after 24 hrs by trypan blue staining. It counts as functional, cell-based. The procedure, abridged: as §1
Where [3] appears, read: Homo sapiens, MCF7, 24 h, read-out: IC50.

`C[C@]1(O)CC(=O)c2c(ccc3c2C(=O)c2cccc(O)c2C3=O)C1` [TETRANGOMYCIN]: the IC50 (usually the midpoint of a concentration-inhibition curve) was 1.55 µM in experiment [1] and “Not Active” in experiment [2] (mcf7).

On to `Cc1cc(O)c2c3c(ccc2c1)C(=O)c1c(O[C@H]2C[C@@H](O)[C@H](O[C@H]4C[C@@H](O[C@H]5CC[C@H](O)[C@H](C)O5)[C@H](O)[C@@H](C)O4)[C@@H](C)O2)cccc1C3=O` [LANDOMYCIN P], for which the IC50 in experiment [1] is 3.55 µM; in experiment [2] (mcf7), “Not Active”.

Take `Cc1cc(O)c2c3c(ccc2c1)C(=O)c1c(O[C@H]2C[C@@H](O)[C@H](O[C@H]4C[C@@H](O)[C@H](O)[C@@H](C)O4)[C@@H](C)O2)ccc(O)c1C3=O` [LANDOMYCIN R]: the IC50 was 1.7 µM in experiment [1] and “Not Active” in experiment [2] (mcf7).

As for `Cc1cc(O)c2c(c1)C[C@@H](O)C1=C2C(=O)c2cccc(O[C@H]3C[C@@H](O)[C@H](O[C@H]4C[C@@H](O[C@H]5CC[C@H](O[C@H]6C[C@@H](O)[C@H](O[C@H]7C[C@@H](O[C@H]8CC[C@H](O)[C@H](C)O8)[C@H](O)[C@@H](C)O7)[C@@H](C)O6)[C@H](C)O5)[C@H](O)[C@@H](C)O4)[C@@H](C)O3)c2C1=O` [LANDOMYCIN S], the values for the IC50 in experiment [1] and in experiment [2] (setting [3]) were 1.5 µM and 6.7 µM, respectively.

With `Cc1cc(O)c2c3c(ccc2c1)C(=O)c1c(O[C@H]2C[C@@H](O)[C@H](O[C@H]4C[C@@H](O[C@H]5CC[C@H](O[C@H]6C[C@@H](O)[C@H](O[C@H]7C[C@@H](O)[C@H](O)[C@@H](C)O7)[C@@H](C)O6)[C@H](C)O5)[C@H](O)[C@@H](C)O4)[C@@H](C)O2)ccc(O)c1C3=O` [LANDOMYCIN W], the 50% inhibitory concentration (IC50) in experiment [1] is 2.65 µM; in experiment [2] (setting [3]), 6.9 µM.

In the case of `Cc1cc(O)c2c(c1)C[C@@H](O)C1=C2C(=O)c2cccc(O[C@H]3C[C@@H](O)[C@H](O[C@H]4C[C@@H](O[C@H]5CC[C@H](O[C@H]6C[C@@H](O)[C@H](O[C@H]7C[C@@H](O)[C@H](O)[C@@H](C)O7)[C@@H](C)O6)[C@H](C)O5)[C@H](O)[C@@H](C)O4)[C@@H](C)O3)c2C1=O` [LANDOMYCIN V], the 50% inhibitory concentration (IC50) in experiment [1] stood at 1.5 µM; in experiment [2] (setting [3]), 6.1 µM.

Consider `Cc1cc(O)c2c3c(ccc2c1)C(=O)c1c(O[C@H]2C[C@@H](O)[C@H](O[C@H]4C[C@@H](O[C@H]5CC[C@H](O[C@H]6C[C@@H](O)[C@H](O[C@H]7C[C@@H](O[C@H]8CC[C@H](O)[C@H](C)O8)[C@H](O)[C@@H](C)O7)[C@@H](C)O6)[C@H](C)O5)[C@H](O)[C@@H](C)O4)[C@@H](C)O2)ccc(O)c1C3=O` [LANDOMYCIN U], for which the results for the half-maximal inhibitory concentration (IC50) in experiment [1] and in experiment [2] (setting [3]) were 7.3 µM and 2.1 µM, respectively.

In the case of `Cc1cc(O)c2c(c1)C[C@@H](O)C1=C2C(=O)c2c(O)ccc(O[C@H]3C[C@@H](O)[C@H](O[C@H]4C[C@@H](O[C@H]5CC[C@H](O[C@H]6C[C@@H](O)[C@H](O[C@H]7C[C@@H](O[C@H]8CC[C@H](O)[C@H](C)O8)[C@H](O)[C@@H](C)O7)[C@@H](C)O6)[C@H](C)O5)[C@H](O)[C@@H](C)O4)[C@@H](C)O3)c2C1=O` [LANDOMYCIN A], the results for the IC50 in experiment [1] and in experiment [2] (setting [3]) were 1.4 µM and 2.5 µM, respectively.

For the molecule `Cc1cc(O)c2c3c(ccc2c1)C(=O)c1c(O[C@H]2C[C@@H](O)[C@H](O[C@H]4C[C@@H](O)[C@H](O)[C@@H](C)O4)[C@@H](C)O2)cccc1C3=O` [LANDOMYCIN O], the IC50 in experiment [1] is 3.55 µM; in experiment [2] (mcf7), “Not Active”.

With `Cc1cc(O)c2c3c(ccc2c1)C(=O)c1c(O[C@H]2C[C@@H](O)[C@H](O[C@H]4C[C@@H](O[C@H]5CC[C@H](O[C@H]6C[C@@H](O)[C@H](O[C@H]7C[C@@H](O)[C@H](O)[C@@H](C)O7)[C@@H](C)O6)[C@H](C)O5)[C@H](O)[C@@H](C)O4)[C@@H](C)O2)cccc1C3=O` [LANDOMYCIN M], the 50% inhibitory concentration (IC50) is 1.9 µM in experiment [1] and 7.1 µM in experiment [2] (setting [3]).

For `Cc1cc(O)c2c(c1)C[C@@H](O)C1=C2C(=O)c2c(O)ccc(O[C@H]3C[C@@H](O)[C@H](O[C@H]4C[C@@H](O[C@H]5CC[C@H](O[C@H]6C[C@@H](O)[C@H](O[C@H]7C[C@@H](O)[C@H](O)[C@@H](C)O7)[C@@H](C)O6)[C@H](C)O5)[C@H](O)[C@@H](C)O4)[C@@H](C)O3)c2C1=O` [LANDOMYCIN B], the IC50 worked out at 1.8 µM in experiment [1] and 4.25 µM in experiment [2] (setting [3]).

Turning to `Cc1cc(O)c2c(c1)C[C@@H](O)C1=C2C(=O)c2cccc(O[C@H]3C[C@@H](O)[C@H](O[C@H]4C[C@@H](O)[C@H](O)[C@@H](C)O4)[C@@H](C)O3)c2C1=O` [LANDOMYCIN F], the half-inhibitory concentration (IC50) in experiment [1] is 1.8 µM; in experiment [2] (mcf7), “Not Active”.

For the molecule `Cc1cc(O)c2c(c1)C[C@@H](O)C1=C2C(=O)c2c(O)ccc(O)c2C1=O` [LANDOMYCINONE], the results for the concentration for half-maximal inhibition (IC50) in experiment [1] and in experiment [2] (setting [3]) were 1.4 µM and 2.1 µM, respectively.

For the molecule `Cc1cc(O)c2c3c(ccc2c1)C(=O)c1c(O)cccc1C3=O` [TETRANGULOL], the IC50 is 1.5 µM in experiment [1] and “Not Active” in experiment [2] (mcf7).

Regarding `Cc1cc(O)c2c3c(ccc2c1)C(=O)c1c(O[C@H]2C[C@@H](O)[C@H](O[C@H]4C[C@@H](O[C@H]5CC[C@H](O[C@H]6C[C@@H](O)[C@H](O[C@H]7C[C@@H](O[C@H]8CC[C@H](O)[C@H](C)O8)[C@H](O)[C@@H](C)O7)[C@@H](C)O6)[C@H](C)O5)[C@H](O)[C@@H](C)O4)[C@@H](C)O2)cccc1C3=O` [LANDOMYCIN T], the figures for the IC50 in experiment [1] and in experiment [2] (mcf7) were 1.85 µM and “Not Active”, respectively.

`Cc1cc(O)c2c3c(ccc2c1)C(=O)c1c(O)ccc(O)c1C3=O` [ANHYDROLANDOMYCINONE]: the IC50 was found to be 2 µM in experiment [1] and 1.8 µM in experiment [2] (setting [3]).

Take `Cc1cc(O)c2c(c1)C[C@@H](O)C1=C2C(=O)c2c(O)ccc(O[C@H]3C[C@@H](O)[C@H](O[C@H]4C[C@@H](O)[C@H](O)[C@@H](C)O4)[C@@H](C)O3)c2C1=O` [LANDOMYCIN D]: the IC50 stood at 1.75 µM in experiment [1] and 7.6 µM in experiment [2] (setting [3]).

Turning to `Cc1cc(O)c2c3c(ccc2c1)C(=O)c1c(O[C@H]2C[C@@H](O)[C@H](O[C@H]4C[C@@H](O[C@H]5CC[C@H](O)[C@H](C)O5)[C@H](O)[C@@H](C)O4)[C@@H](C)O2)ccc(O)c1C3=O` [LANDOMYCIN Q], the half-inhibitory concentration (IC50) was 3.85 µM in experiment [1] and “Not Active” in experiment [2] (mcf7).
